According to ChEMBL document CHEMBL4130621, “Structure-Activity Relationship Studies with Tetrahydroquinoline Analogs as EPAC Inhibitors” (ACS Med Chem Lett, 2017):
Activity calls are given as the source filed them. No cut-off for these calls is given here.

How the values were obtained:
[1] = biological target: T1, Rap guanine nucleotide exchange factor 3 (Homo sapiens) (UniProt O95398); assay: Inhibition of recombinant human GST-tagged EPAC1 (149 to 881 residues) expressed in Escherichia coli Rosetta 2(DE3) assessed as reduction in guanine nucleotide exchange activity at 10 uM using BODIPY-labeled GDP loaded Rap1A by fluorescence assay relative to control
T1 sequence (whole entry): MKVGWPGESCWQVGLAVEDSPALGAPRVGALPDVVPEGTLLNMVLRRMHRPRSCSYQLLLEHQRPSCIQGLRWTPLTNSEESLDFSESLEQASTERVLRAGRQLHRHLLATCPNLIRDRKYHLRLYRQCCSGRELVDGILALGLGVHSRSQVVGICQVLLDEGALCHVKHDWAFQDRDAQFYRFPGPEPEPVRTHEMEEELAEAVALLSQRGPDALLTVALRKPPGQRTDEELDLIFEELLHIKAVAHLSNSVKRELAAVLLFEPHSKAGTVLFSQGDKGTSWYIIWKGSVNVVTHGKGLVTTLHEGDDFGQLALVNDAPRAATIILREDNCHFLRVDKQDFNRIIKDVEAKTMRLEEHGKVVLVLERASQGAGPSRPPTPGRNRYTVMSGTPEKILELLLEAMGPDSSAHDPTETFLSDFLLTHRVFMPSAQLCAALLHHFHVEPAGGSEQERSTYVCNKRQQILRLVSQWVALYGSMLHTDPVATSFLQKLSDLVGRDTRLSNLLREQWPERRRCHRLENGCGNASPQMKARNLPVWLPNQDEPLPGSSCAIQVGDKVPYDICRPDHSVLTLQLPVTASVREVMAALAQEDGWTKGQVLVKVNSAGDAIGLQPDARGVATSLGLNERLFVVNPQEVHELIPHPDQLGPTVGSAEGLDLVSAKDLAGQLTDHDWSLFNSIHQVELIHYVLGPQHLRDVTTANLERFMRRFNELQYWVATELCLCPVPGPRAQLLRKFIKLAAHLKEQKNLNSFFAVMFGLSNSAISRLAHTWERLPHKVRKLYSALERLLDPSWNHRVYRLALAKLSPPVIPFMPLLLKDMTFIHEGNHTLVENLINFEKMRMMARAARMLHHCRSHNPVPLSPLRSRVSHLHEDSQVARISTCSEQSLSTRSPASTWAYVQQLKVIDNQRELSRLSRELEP
Summary of the method: (§1)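 EPAC1 was stimulated with the analog present at 10 or 50 μM. Activity was then measured as guanine nucleotide exchange factor activity toward Rap1 in a BODIPY-GDP-based assay, used as a screen.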

[2] = biological target: T1, Rap guanine nucleotide exchange factor 3 (Homo sapiens); assay: Inhibition of recombinant human GST-tagged EPAC1 (149 to 881 residues) expressed in Escherichia coli Rosetta 2(DE3) assessed as reduction in guanine nucleotide exchange activity at 50 uM using BODIPY-labeled GDP loaded Rap1A by fluorescence assay relative to control; summary of the method: as §1
[3] = biological target: T2, Rap guanine nucleotide exchange factor 3 (Homo sapiens, UniProt O95398); assay: Inhibition of recombinant human GST-tagged EPAC1 (149 to 881 residues) expressed in Escherichia coli Rosetta 2(DE3) assessed as reduction in guanine nucleotide exchange activity using BODIPY-labeled GDP loaded Rap1A by fluorescence assay
T2 sequence (O95398 whole entry): T1 sequence (whole entry)

[4] = biological target: Rap guanine nucleotide exchange factor 4 (Homo sapiens, UniProt Q8WZA2); assay: Inhibition of recombinant human GST-tagged EPAC2 expressed in Escherichia coli Rosetta 2(DE3) assessed as reduction in guanine nucleotide exchange activity using BODIPY-labeled GDP loaded Rap1A by fluorescence assay
Chain of Rap guanine nucleotide exchange factor 4 (Q8WZA2 whole entry): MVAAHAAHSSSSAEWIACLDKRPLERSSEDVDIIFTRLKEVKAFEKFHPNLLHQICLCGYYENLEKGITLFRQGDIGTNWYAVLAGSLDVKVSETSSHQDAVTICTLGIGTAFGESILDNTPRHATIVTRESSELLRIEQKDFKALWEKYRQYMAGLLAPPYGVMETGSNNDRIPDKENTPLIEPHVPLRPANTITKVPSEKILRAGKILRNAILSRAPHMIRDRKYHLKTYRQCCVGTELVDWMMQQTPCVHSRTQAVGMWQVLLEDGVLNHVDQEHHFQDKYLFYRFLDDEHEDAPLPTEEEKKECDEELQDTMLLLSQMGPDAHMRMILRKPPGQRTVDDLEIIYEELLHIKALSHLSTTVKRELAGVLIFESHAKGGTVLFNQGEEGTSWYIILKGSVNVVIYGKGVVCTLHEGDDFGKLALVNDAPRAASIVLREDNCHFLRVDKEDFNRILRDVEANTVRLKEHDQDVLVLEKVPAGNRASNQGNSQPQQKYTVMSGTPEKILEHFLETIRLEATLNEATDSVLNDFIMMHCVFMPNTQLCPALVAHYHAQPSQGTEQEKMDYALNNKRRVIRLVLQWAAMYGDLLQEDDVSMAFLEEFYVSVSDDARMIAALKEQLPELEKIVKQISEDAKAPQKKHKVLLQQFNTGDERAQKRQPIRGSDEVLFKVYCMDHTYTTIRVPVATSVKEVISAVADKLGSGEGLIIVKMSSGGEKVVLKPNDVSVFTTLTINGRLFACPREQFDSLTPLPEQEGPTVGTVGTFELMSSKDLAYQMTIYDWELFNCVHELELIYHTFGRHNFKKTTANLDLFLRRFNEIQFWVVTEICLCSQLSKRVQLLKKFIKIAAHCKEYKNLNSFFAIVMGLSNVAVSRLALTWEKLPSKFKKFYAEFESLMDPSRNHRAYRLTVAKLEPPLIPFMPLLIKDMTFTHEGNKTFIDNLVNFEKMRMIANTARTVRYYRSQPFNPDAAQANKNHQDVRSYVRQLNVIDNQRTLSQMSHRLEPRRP

inhibition [1]	inhibition [2] [%]	IC50 [3] [µM]	IC50 [4] [µM]	SMILES
		> 100		C[C@H]1CCc2c(cc(Br)c(F)c2Br)N1C=S
Active				C[C@@H]1CCc2c(cc(Br)c(F)c2Br)N1
		17.6		C[C@@H]1CCc2c(cc(Br)c(F)c2Br)N1C=S
Active				C[C@H]1CCc2cc(F)ccc2N1C=O
		3.3	22.3	C[C@@H]1CCc2c(cc(Br)c(F)c2Br)N1C=O
23.6%	46			CC1CCc2c(Br)c(F)c(Br)c(Br)c2N1C=O (centres undefined)

More lines, now with the values behind:

SMILES	inhibition [1]	inhibition [2] [%]	IC50 [3] [µM]	IC50 [4] [µM]
C[C@@H]1CCc2c(ccc(F)c2Br)N1C=O	Active			
CC1CCc2c(cc(Br)c(F)c2Br)N1C=O (centres undefined)	58.1%	88.3		
C[C@H]1CCc2c(cc(Br)c(F)c2Br)N1	Active			
CC1CCc2c(ccc(F)c2Br)N1C=O (centres undefined)	15.8%	42		
C[C@H]1CCc2c(cc(Br)c(F)c2Br)N1C=O			31.3	17.1
CC1CCc2cc(F)ccc2N1C=O (centres undefined)	5.3%	5		
C[C@H]1CCc2c(ccc(F)c2Br)N1C=O	Active			
CC1CCc2c(cc(Br)c(F)c2Br)N1 (centres undefined)	40.8%	74.1		
CC(=O)N1c2cc(Br)c(F)c(Br)c2CCC1C (centres undefined)	8.7%	26.2		
C[C@@H]1CCc2cc(F)ccc2N1C=O	Active			
